Source: ChEMBL document CHEMBL4371078, “N-Naphthoyl-substituted indole thio-barbituric acid analogs inhibit the helicase activity of the hepatitis C virus NS3” (Bioorg Med Chem Lett, 2019)
The source made the active and inactive calls. The calls are words filed in the database; no cut-off is given here.

Tests used:
[1] = tested on: Hepatitis C virus subtype 1b; assay: Inhibition of recombinant full length HCV genotype 1b NS3 helicase activity assessed as reduction in 5'-FAM labeled dsDNA substrate unwinding at 30 uM preincubated for 10 mins followed by MgCl2/ATP addition and measured after 30 mins by real-time fluorescence assay
How it was run: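 96-well real-time unwinding of a fluorescently labelled duplex DNA by full-length recombinant NS3 with saturating ATP and Mg2+. Read-out was the increase in FAM fluorescence. Compounds were tested at 30 µM in 5% DMSO. Unwinding rates were normalized to DMSO controls. Values are the mean ± standard deviation of triplicate measurements.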

[2] = tested on: Hepatitis C virus subtype 1b; assay: Inhibition of polyU RNA-stimulated recombinant full length HCV genotype 1b NS3 ATPase activity assessed as Kcat for substrate at 25 uM in presence of 5 mM ATP measured for 1 min by pyruvate kinase/ lactate dehydrogenase enzyme coupled spectrophotometric method (reference value: 68 /s)
[3] = tested on: Hepatitis C virus subtype 1b; assay: Inhibition of polyU RNA-stimulated recombinant full length HCV genotype 1b NS3 ATPase activity assessed as Km for substrate at 25 uM in presence of 5 mM ATP measured for 1 min by pyruvate kinase/ lactate dehydrogenase enzyme coupled spectrophotometric method (reference value: 0.41 mM)
[4] = (§1) Inhibition of recombinant full length HCV genotype 1b NS3 helicase activity assessed as reduction in 5'-FAM labeled dsDNA substrate unwinding preincubated for 10 mins followed by MgCl2/ATP addition and measured after 30 mins by real-time fluorescence assay; set-up: species or system Hepatitis C virus subtype 1b
How it was run: (§2)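 Real-time plate unwinding of a FAM-labelled duplex DNA by full-length recombinant NS3 with saturating ATP and Mg2+, read as the fluorescence increase. Compounds were dosed over a range to derive an IC50.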

[5] = tested on: Hepatitis C virus subtype 1b; assay: as §1; how it was run: as §2
[6] = tested on: Hepatitis C virus subtype 1b; assay: (§3) Inhibition of recombinant full length HCV genotype 1b NS3 helicase activity assessed as reduction in radiolabeled dsDNA substrate unwinding by measuring unwinding rate constant at 25 uM preincubated for 5 mins followed by MgCl2/ATP addition and measured up to 50 mins by PAGE based phosphor imaging analysis (reference value: 0.039 +/- 0.002 /min)
How it was run: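 Gel-based unwinding of 2 nM radiolabelled duplex DNA by 100 nM recombinant NS3 with excess ATP. Compound was present at 25 µM. Unwound fraction was quantified at time points and fit to a single exponential for the rate constant. Triplicate experiments were averaged.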

[7] = tested on: Hepatitis C virus subtype 1b; assay: as §3, with “radiolabeled 38 bp dsRNA” for “radiolabeled dsDNA”, “for 20” for “for 5”, “to 4” for “to 50”, “value: 1.84” for “value: 0.039”, “+/- 0.19” for “+/- 0.002”
How it was run: (§4)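 Polyacrylamide gel unwinding of a radiolabelled 38 bp duplex RNA by recombinant NS3 with compound at 25 µM. Radioactivity at time points from triplicate experiments was averaged and fit to a single exponential to give rate constants.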

[8] = tested on: Hepatitis C virus subtype 1b; assay: Inhibition of recombinant full length HCV genotype 1b NS3 helicase activity assessed as reduction in radiolabeled 38 bp dsRNA substrate unwinding t 25 uM preincubated for 20 mins followed by MgCl2/ATP addition and measured up to 4 mins by PAGE based phosphor imaging analysis relative to control; how it was run: as §4
[9] = Inhibition of recombinant full length HCV genotype 1b NS3 interaction with 3'-FAM labeled ssDNA assessed as Kd for NS3-ssDNA complex at 25 uM by fluorescence polarization assay (reference value: 3.3 +/- 0.2 nM); set-up: species or system Hepatitis C virus subtype 1b
Hepacivirus hominis [10] = assay: Inhibition of HCV NS3/4A protease activity at 25 uM using Ac-Asp-Glu-Asp-EDANS-Glu-Glu-Abu-L-Lactoyl-Ser-Lys DABCYL-NH2 as substrate measured for 30 mins by fluorescence assay
How it was run: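 NS3–4A protease activity read by fluorescence of the internally quenched EDANS/DABCYL peptide after cleavage. Compounds were tested at 25 µM, with telaprevir at 10 µM as the positive control. Activities were normalized. Values are the mean ± standard deviation of triplicate measurements.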

Hepacivirus hominis [11] = assay: Inhibition of HCV NS3/4A protease activity at 10 uM using Ac-Asp-Glu-Asp-EDANS-Glu-Glu-Abu-L-Lactoyl-Ser-Lys DABCYL-NH2 as substrate measured for 30 mins by fluorescence assay relative to control
How it was run: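 Recombinant HCV NS3–4A with full protease activity, incubated with the internally quenched EDANS/DABCYL peptide substrate; cleavage read as the rise in fluorescence. Activities were normalized to control and given as mean ± standard deviation of triplicate measurements.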

| Structure (SMILES) | inhibition [1] | kcat [2] | Km [3] | IC50 [4] | inhibition [5] | K [6] | K [7] | inhibition [8] | Kd [9] | inhibition (Hepacivirus hominis [10]) | inhibition (Hepacivirus hominis [11]) |
| --- | --- | --- | --- | --- | --- | --- | --- | --- | --- | --- | --- |
| O=C1NC(=S)NC(=O)C1=Cc1cn(C(=O)c2cccc3ccccc23)c2ccc(Cl)cc12 | inactive |  |  |  |  |  |  |  |  |  |  |
| O=C1NC(=S)NC(=O)C1=Cc1cn(C(=O)c2ccc3ccccc3c2)c2ccccc12 | Active | 65.3 s⁻¹ | 480 µM | 21.6 µM | Dose-dependent effect | 0.018 min⁻¹ | 1.81 min⁻¹ | 50% | 0.0031 µM | inactive |  |
| O=C1NC(=S)NC(=O)C1=Cc1cn(C(=O)c2ccc3ccccc3c2)c2ccc(Cl)cc12 | inactive |  |  |  |  |  |  |  |  |  |  |
| COc1ccc2c(c1)c(C=C1C(=O)NC(=S)NC1=O)cn2C(=O)c1ccc2ccccc2c1 | Active | 73 s⁻¹ | 1000 µM | 21.4 µM | Dose-dependent effect | 0.021 min⁻¹ | 2.38 min⁻¹ | 50% | 0.0028 µM | inactive |  |
| CCC[C@H](NC(=O)[C@@H]1[C@H]2CCC[C@H]2CN1C(=O)[C@@H](NC(=O)[C@@H](NC(=O)c1cnccn1)C1CCCCC1)C(C)(C)C)C(=O)C(=O)NC1CC1 |  |  |  |  |  |  |  |  |  |  | 85% |
| COc1ccc2c(c1)c(C=C1C(=O)NC(=S)NC1=O)cn2C(=O)c1cccc2ccccc12 | Active | 68.7 s⁻¹ | 860 µM | 23.5 µM | Dose-dependent effect | 0.024 min⁻¹ | 2.14 min⁻¹ | 50% | 0.0057 µM | inactive |  |
